Test results taken from ChEMBL document CHEMBL4689842, “EUbOPEN Chemogenomics Library wave 1” (2021).
“And” between values parts separate entries of the source, which are not always exact repeats. Identical values can stand only once.

Test system: Fibroblast
Assay: Multiplex assay against human fibroblast
Format: toxicity, cell-based
How it was run: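 Live cells were stained at seeding with Hoechst33342, BioTracker Green Microtubule Cytoskeleton Dye, MitoTracker Red and Annexin V Alexa Fluor 680. Following compound addition, they were imaged on a CQ1 microscope at 37°C and 5% CO2 and gated by CellPathfinder machine learning into Hoechst high-intensity objects or normal cells, with normal cells split into healthy, pyknosed or fragmented nuclei and pyknosed cells into mitotic or apoptotic. Tubulin, mitochondrial-mass and membrane-permeability phenotypes are per cents of healthy-nucleus cells.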

[1] = 12 h, 1 µM, compound concentration 1 uM, replicate 1
[2] = 12 h, 1 µM, compound concentration 1 uM, replicate 2
[3] = 12 h, 10 µM, compound concentration 10 uM, replicate 1
[4] = 12 h, 10 µM, compound concentration 10 uM, replicate 2
[5] = 24 h, 1 µM, compound concentration 1 uM, replicate 1
[6] = 24 h, 1 µM, compound concentration 1 uM, replicate 2
[7] = 24 h, 10 µM, compound concentration 10 uM, replicate 1
[8] = 24 h, 10 µM, compound concentration 10 uM, replicate 2
[9] = 48 h, 1 µM, compound concentration 1 uM, replicate 1
[10] = 48 h, 1 µM, compound concentration 1 uM, replicate 2
[11] = 48 h, 10 µM, compound concentration 10 uM, replicate 1
[12] = 48 h, 10 µM, compound concentration 10 uM, replicate 2

SMILES: CC[C@H](C)C(=O)O[C@H]1C[C@@H](C)C=C2C=C[C@H](C)[C@H](CC[C@@H]3C[C@@H](O)CC(=O)O3)[C@H]21 [LOVASTATIN]
- Population Apoptotic (%) [1]: 63%
- Population Fragmented Nuclei (%) [1]: 33%
- Population Healthy Nuclei (%) [1]: 35%
- Population Hoechst High Intensity Objects (%) [1]: 13%
- Population Membrane Permeable-Phenotype (%) [1]: 23%
- Population Mitochondria Different-Phenotype (%) [1]: 14%
- Population Mitotic Cells (%) [1]: 36%
- Population Normal (%) [1]: 86%
- Population Pyknosed Nuclei (%) [1]: 31%
- Population Tubulin-Different-Phenotype (%) [1]: 42%
- Total Cell Count [1]: 69
- Population Apoptotic (%) [2]: 25%
- Population Fragmented Nuclei (%) [2]: 22%
- Population Healthy Nuclei (%) [2]: 68%
- Population Hoechst High Intensity Objects (%) [2]: 11%
- Population Membrane Permeable-Phenotype (%) [2]: 3%
- Population Mitochondria Different-Phenotype (%) [2]: 6%
- Population Mitotic Cells (%) [2]: 75%
- Population Normal (%) [2]: 88%
- Population Pyknosed Nuclei (%) [2]: 8%
- Population Tubulin-Different-Phenotype (%) [2]: 3%
- Total Cell Count [2]: 87
- Population Apoptotic (%) [3]: 50%
- Population Fragmented Nuclei (%) [3]: 33%
- Population Healthy Nuclei (%) [3]: 45%
- Population Hoechst High Intensity Objects (%) [3]: 13%
- Population Membrane Permeable-Phenotype (%) [3]: 22%
- Population Mitochondria Different-Phenotype (%) [3]: 13%
- Population Mitotic Cells (%) [3]: 50%
- Population Normal (%) [3]: 86%
- Population Pyknosed Nuclei (%) [3]: 22%
- Population Tubulin-Different-Phenotype (%) [3]: 42%
- Total Cell Count [3]: 115
- Population Apoptotic (%) [4]: 100%
- Population Fragmented Nuclei (%) [4]: 4%
- Population Healthy Nuclei (%) [4]: 90%
- Population Hoechst High Intensity Objects (%) [4]: 8%
- Population Membrane Permeable-Phenotype (%) [4]: 10%
- Population Mitochondria Different-Phenotype (%) [4]: 12%
- Population Mitotic Cells (%) [4]: 0%
- Population Normal (%) [4]: 91%
- Population Pyknosed Nuclei (%) [4]: 4%
- Population Tubulin-Different-Phenotype (%) [4]: 20%
- Total Cell Count [4]: 54
- Population Apoptotic (%) [5]: 44%
- Population Fragmented Nuclei (%) [5]: 36%
- Population Healthy Nuclei (%) [5]: 47%
- Population Hoechst High Intensity Objects (%) [5]: 11%
- Population Membrane Permeable-Phenotype (%) [5]: 11%
- Population Mitochondria Different-Phenotype (%) [5]: 15%
- Population Mitotic Cells (%) [5]: 55%
- Population Normal (%) [5]: 88%
- Population Pyknosed Nuclei (%) [5]: 16%
- Population Tubulin-Different-Phenotype (%) [5]: 38%
- Total Cell Count [5]: 62
- Population Apoptotic (%) [6]: 40%
- Population Fragmented Nuclei (%) [6]: 22%
- Population Healthy Nuclei (%) [6]: 70%
- Population Hoechst High Intensity Objects (%) [6]: 9%
- Population Membrane Permeable-Phenotype (%) [6]: 0%
- Population Mitochondria Different-Phenotype (%) [6]: 4%
- Population Mitotic Cells (%) [6]: 60%
- Population Normal (%) [6]: 90%
- Population Pyknosed Nuclei (%) [6]: 7%
- Population Tubulin-Different-Phenotype (%) [6]: 4%
- Total Cell Count [6]: 93
- Population Apoptotic (%) [7]: 43%
- Population Fragmented Nuclei (%) [7]: 26%
- Population Healthy Nuclei (%) [7]: 48%
- Population Hoechst High Intensity Objects (%) [7]: 14%
- Population Membrane Permeable-Phenotype (%) [7]: 19%
- Population Mitochondria Different-Phenotype (%) [7]: 10%
- Population Mitotic Cells (%) [7]: 56%
- Population Normal (%) [7]: 85%
- Population Pyknosed Nuclei (%) [7]: 24%
- Population Tubulin-Different-Phenotype (%) [7]: 28%
- Total Cell Count [7]: 110
- Population Apoptotic (%) [8]: 28%
- Population Fragmented Nuclei (%) [8]: 8%
- Population Healthy Nuclei (%) [8]: 79%
- Population Hoechst High Intensity Objects (%) [8]: 7%
- Population Membrane Permeable-Phenotype (%) [8]: 8%
- Population Mitochondria Different-Phenotype (%) [8]: 4%
- Population Mitotic Cells (%) [8]: 71%
- Population Normal (%) [8]: 92%
- Population Pyknosed Nuclei (%) [8]: 11%
- Population Tubulin-Different-Phenotype (%) [8]: 23%
- Total Cell Count [8]: 74
- Population Apoptotic (%) [9]: 66%
- Population Fragmented Nuclei (%) [9]: 55%
- Population Healthy Nuclei (%) [9]: 39%
- Population Hoechst High Intensity Objects (%) [9]: 9%
- Population Membrane Permeable-Phenotype (%) [9]: 26%
- Population Mitochondria Different-Phenotype (%) [9]: 0%
- Population Mitotic Cells (%) [9]: 33%
- Population Normal (%) [9]: 90%
- Population Pyknosed Nuclei (%) [9]: 5%
- Population Tubulin-Different-Phenotype (%) [9]: 39%
- Total Cell Count [9]: 64
- Population Apoptotic (%) [10]: 33%
- Population Fragmented Nuclei (%) [10]: 17%
- Population Healthy Nuclei (%) [10]: 73%
- Population Hoechst High Intensity Objects (%) [10]: 7%
- Population Membrane Permeable-Phenotype (%) [10]: 23%
- Population Mitochondria Different-Phenotype (%) [10]: 6%
- Population Mitotic Cells (%) [10]: 66%
- Population Normal (%) [10]: 92%
- Population Pyknosed Nuclei (%) [10]: 9%
- Population Tubulin-Different-Phenotype (%) [10]: 23%
- Total Cell Count [10]: 69
- Population Apoptotic (%) [11]: 71%
- Population Fragmented Nuclei (%) [11]: 58%
- Population Healthy Nuclei (%) [11]: 33%
- Population Hoechst High Intensity Objects (%) [11]: 20%
- Population Membrane Permeable-Phenotype (%) [11]: 19%
- Population Mitochondria Different-Phenotype (%) [11]: 3%
- Population Mitotic Cells (%) [11]: 28%
- Population Normal (%) [11]: 80%
- Population Pyknosed Nuclei (%) [11]: 7%
- Population Tubulin-Different-Phenotype (%) [11]: 29%
- Total Cell Count [11]: 115
- Population Fragmented Nuclei (%) [12]: 37%
- Population Healthy Nuclei (%) [12]: 52%
- Population Hoechst High Intensity Objects (%) [12]: 15%
- Population Membrane Permeable-Phenotype (%) [12]: 14%
- Population Mitochondria Different-Phenotype (%) [12]: 2%
- Population Normal (%) [12]: 84%
- Population Pyknosed Nuclei (%) [12]: 10%
- Population Tubulin-Different-Phenotype (%) [12]: 34%
- Total Cell Count [12]: 79

SMILES: C[C@@]1(C(=O)Nc2ccc(F)nc2)CCCN1c1nc(Nc2cc(C3CC3)n[nH]2)c2cccn2n1 [BMS-754807]
- Population Apoptotic (%) [1]: 63%
- Population Fragmented Nuclei (%) [1]: 36%
- Population Healthy Nuclei (%) [1]: 50%
- Population Hoechst High Intensity Objects (%) [1]: 10%
- Population Membrane Permeable-Phenotype (%) [1]: 18%
- Population Mitochondria Different-Phenotype (%) [1]: 13%
- Population Mitotic Cells (%) [1]: 36%
- Population Normal (%) [1]: 89%
- Population Pyknosed Nuclei (%) [1]: 13%
- Population Tubulin-Different-Phenotype (%) [1]: 69%
- Total Cell Count [1]: 257
- Population Apoptotic (%) [2]: 66%
- Population Fragmented Nuclei (%) [2]: 75%
- Population Healthy Nuclei (%) [2]: 16%
- Population Hoechst High Intensity Objects (%) [2]: 28%
- Population Membrane Permeable-Phenotype (%) [2]: 50%
- Population Mitochondria Different-Phenotype (%) [2]: 33%
- Population Mitotic Cells (%) [2]: 33%
- Population Normal (%) [2]: 71%
- Population Pyknosed Nuclei (%) [2]: 8%
- Population Tubulin-Different-Phenotype (%) [2]: 66%
- Total Cell Count [2]: 52
- Population Apoptotic (%) [3]: 63% and 78%
- Population Fragmented Nuclei (%) [3]: 22% and 25%
- Population Healthy Nuclei (%) [3]: 42%
- Population Hoechst High Intensity Objects (%) [3]: 16% and 15%
- Population Mitotic Cells (%) [3]: 36% and 21%
- Population Normal (%) [3]: 84%
- Population Pyknosed Nuclei (%) [3]: 34% and 16%
- Total Cell Count [3]: 75 and 165
- Population Apoptotic (%) [4]: 80% and 33%
- Population Healthy Nuclei (%) [4]: 37% and 58%
- Population Hoechst High Intensity Objects (%) [4]: 29% and 13%
- Population Membrane Permeable-Phenotype (%) [4]: 17% and 22%
- Population Normal (%) [4]: 70% and 86%
- Total Cell Count [4]: 87 and 53
- Population Apoptotic (%) [5]: 63%
- Population Fragmented Nuclei (%) [5]: 27%
- Population Healthy Nuclei (%) [5]: 55%
- Population Hoechst High Intensity Objects (%) [5]: 9%
- Population Membrane Permeable-Phenotype (%) [5]: 10%
- Population Mitochondria Different-Phenotype (%) [5]: 26%
- Population Mitotic Cells (%) [5]: 36%
- Population Normal (%) [5]: 90%
- Population Pyknosed Nuclei (%) [5]: 16%
- Population Tubulin-Different-Phenotype (%) [5]: 70%
- Total Cell Count [5]: 219
- Population Apoptotic (%) [6]: 75%
- Population Fragmented Nuclei (%) [6]: 65%
- Population Healthy Nuclei (%) [6]: 19%
- Population Hoechst High Intensity Objects (%) [6]: 40%
- Population Membrane Permeable-Phenotype (%) [6]: 40%
- Population Mitochondria Different-Phenotype (%) [6]: 40%
- Population Mitotic Cells (%) [6]: 25%
- Population Normal (%) [6]: 59%
- Population Pyknosed Nuclei (%) [6]: 15%
- Population Tubulin-Different-Phenotype (%) [6]: 60%
- Total Cell Count [6]: 44
- Population Apoptotic (%) [7]: 41% and 63%
- Population Fragmented Nuclei (%) [7]: 26% and 20%
- Population Healthy Nuclei (%) [7]: 53% and 63%
- Population Hoechst High Intensity Objects (%) [7]: 21% and 13%
- Population Membrane Permeable-Phenotype (%) [7]: 35% and 15%
- Population Mitotic Cells (%) [7]: 58% and 36%
- Population Normal (%) [7]: 78% and 86%
- Population Pyknosed Nuclei (%) [7]: 19% and 15%
- Total Cell Count [7]: 80 and 166
- Population Apoptotic (%) [8]: 60% and 37%
- Population Healthy Nuclei (%) [8]: 28% and 47%
- Population Mitochondria Different-Phenotype (%) [8]: 25% and 59%
- Population Mitotic Cells (%) [8]: 40% and 62%
- Population Normal (%) [8]: 68% and 90%
- Total Cell Count [8]: 83 and 51
- Population Apoptotic (%) [11]: 92%
- Population Fragmented Nuclei (%) [11]: 35%
- Population Healthy Nuclei (%) [11]: 39%
- Population Hoechst High Intensity Objects (%) [11]: 27%
- Population Membrane Permeable-Phenotype (%) [11]: 23%
- Population Mitochondria Different-Phenotype (%) [11]: 28%
- Population Mitotic Cells (%) [11]: 7%
- Population Normal (%) [11]: 72%
- Population Pyknosed Nuclei (%) [11]: 24%
- Population Tubulin-Different-Phenotype (%) [11]: 85%
- Total Cell Count [11]: 73
- Population Apoptotic (%) [12]: 70%
- Population Fragmented Nuclei (%) [12]: 27%
- Population Healthy Nuclei (%) [12]: 56%
- Population Hoechst High Intensity Objects (%) [12]: 9%
- Population Membrane Permeable-Phenotype (%) [12]: 24%
- Population Mitochondria Different-Phenotype (%) [12]: 43%
- Population Mitotic Cells (%) [12]: 30%
- Population Normal (%) [12]: 90%
- Population Pyknosed Nuclei (%) [12]: 15%
- Population Tubulin-Different-Phenotype (%) [12]: 100%
- Total Cell Count [12]: 72
